Assay results: ChEMBL document CHEMBL4330127, “Discovery of Novel Pyruvate Dehydrogenase Kinase 4 Inhibitors for Potential Oral Treatment of Metabolic Diseases” (J Med Chem, 2019)
Calls of active or inactive are those of the source. The rule behind the calls is not given here.

How the values were obtained:
[1] = molecular target: [Pyruvate dehydrogenase (acetyl-transferring)] kinase isozyme 4, mitochondrial (Homo sapiens, UniProt Q16654); test: Inhibition of PDK4 in HEK293T cells assessed as reduction in PDHE1alpha phosphorylation at Ser-293 residue by measuring phosphorylated PDHE1alpha level at 10 uM after 24 hrs by Western blot analysis; format: cell-based
Chain of [Pyruvate dehydrogenase (acetyl-transferring)] kinase isozyme 4, mitochondrial (Q16654 whole entry, looked up): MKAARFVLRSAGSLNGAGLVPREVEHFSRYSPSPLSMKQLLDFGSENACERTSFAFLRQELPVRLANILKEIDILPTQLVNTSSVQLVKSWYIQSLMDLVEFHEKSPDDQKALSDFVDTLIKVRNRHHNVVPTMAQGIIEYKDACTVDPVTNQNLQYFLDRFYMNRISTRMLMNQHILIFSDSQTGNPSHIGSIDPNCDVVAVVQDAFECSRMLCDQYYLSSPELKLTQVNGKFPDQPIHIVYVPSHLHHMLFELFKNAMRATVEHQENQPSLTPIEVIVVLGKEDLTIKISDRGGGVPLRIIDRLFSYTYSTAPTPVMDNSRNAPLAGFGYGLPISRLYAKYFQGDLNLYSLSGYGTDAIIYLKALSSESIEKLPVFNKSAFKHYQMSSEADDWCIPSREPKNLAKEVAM
Method in brief: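 HEK293T cells grown in high-glucose DMEM with 10% FBS at 37 °C, 5% CO2. Medium renewed after 24 h, then cells exposed to compound for 24 h and lysed. 20 μg protein per lane Western blotted with antibodies to phospho-PDHE1α Ser232, Ser293 and Ser300 and to total PDHE1α. Band intensity quantified relative to control; triplicate.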

[2] = molecular target: Cytochrome P450 2D6 (Homo sapiens, UniProt P10635); test: Inhibition of CYP2D6 in human liver microsomes assessed as reduction in dextromethorphan O-demethylation by tandem mass spectrometry analysis; format: ADME
Chain of Cytochrome P450 2D6 (P10635 whole entry): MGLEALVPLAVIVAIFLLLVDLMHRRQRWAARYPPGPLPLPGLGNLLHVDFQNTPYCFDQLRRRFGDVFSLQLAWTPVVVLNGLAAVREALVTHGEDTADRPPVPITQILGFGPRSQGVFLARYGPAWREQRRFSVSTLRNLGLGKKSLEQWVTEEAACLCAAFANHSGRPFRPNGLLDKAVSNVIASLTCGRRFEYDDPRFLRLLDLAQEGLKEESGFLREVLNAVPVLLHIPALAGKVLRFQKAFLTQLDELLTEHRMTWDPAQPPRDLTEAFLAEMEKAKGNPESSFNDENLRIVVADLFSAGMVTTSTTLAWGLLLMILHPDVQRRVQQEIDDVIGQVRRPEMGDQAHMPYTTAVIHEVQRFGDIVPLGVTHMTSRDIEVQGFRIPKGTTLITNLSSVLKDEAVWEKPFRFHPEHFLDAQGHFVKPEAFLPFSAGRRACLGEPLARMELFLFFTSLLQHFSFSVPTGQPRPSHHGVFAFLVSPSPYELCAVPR
Method in brief: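 Pooled human liver microsomes incubated with compound at 0–50 μM final; CYP probe activities (phenacetin O-deethylation for 1A2, tolbutamide 4-hydroxylation for 2C9, omeprazole hydroxylation for 2C19, dextromethorphan O-demethylation for 2D6) run as a cocktail incubation and quantified by tandem MS; duplicates; IC50 derived.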

[3] = molecular target: UDP-glucuronosyltransferase 1A1 (Homo sapiens, UniProt P22309); test: Inhibition of UGT1A1 in human liver microsomes assessed as reduction in SN-38 glucuronidation by tandem mass spectrometry analysis; format: ADME
Chain of UDP-glucuronosyltransferase 1A1 (P22309 whole entry): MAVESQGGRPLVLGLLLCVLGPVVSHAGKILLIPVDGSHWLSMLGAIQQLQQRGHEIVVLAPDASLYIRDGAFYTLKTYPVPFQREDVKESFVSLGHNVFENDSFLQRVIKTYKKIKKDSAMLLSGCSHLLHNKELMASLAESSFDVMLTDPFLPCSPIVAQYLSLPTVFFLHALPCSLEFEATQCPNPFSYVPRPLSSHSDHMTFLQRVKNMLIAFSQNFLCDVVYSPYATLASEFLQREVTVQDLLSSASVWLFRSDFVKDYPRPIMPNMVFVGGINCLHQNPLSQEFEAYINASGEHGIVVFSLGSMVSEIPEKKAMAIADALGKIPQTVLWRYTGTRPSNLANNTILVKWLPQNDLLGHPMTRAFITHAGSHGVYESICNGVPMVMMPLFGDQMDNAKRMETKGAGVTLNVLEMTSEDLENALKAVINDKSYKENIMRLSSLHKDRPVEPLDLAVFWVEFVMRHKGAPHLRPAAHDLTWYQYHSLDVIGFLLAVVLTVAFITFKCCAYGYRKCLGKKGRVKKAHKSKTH
Method in brief: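 Pooled human liver microsomes; test compound at final 0–50 μM in a cocktail incubation with probe substrates: midazolam 1′-hydroxylation (CYP3A), SN-38 glucuronidation (UGT1A1), trifluoperazine N-glucuronidation (UGT1A4), mycophenolic acid glucuronidation (UGT1A9), naloxone 3-glucuronidation (UGT2B7). Metabolites measured by tandem MS; IC50 determined; duplicate.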

[4] = tested on: HFL1; test: Cytotoxicity against HFL1 cells; format: cell-based; settings: Homo sapiens
[5] = AUCt in rat at 5 mg/kg, iv; format: ADME, organism-based; settings: in vivo
Method in brief: (§1)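 Male rats given a single dose, 5 mg/kg intravenously or 10 mg/kg orally. Plasma PK parameters were reported as mean ± SD: AUCt, AUC∞, Cmax, Tmax, T1/2, CL, Vss and oral bioavailability F.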

[6] = Half life in rat at 10 mg/kg, po; format: ADME, organism-based; settings: in vivo; method in brief: as §1
[7] = AUCt in rat at 10 mg/kg, po; format: ADME, organism-based; settings: in vivo; method in brief: as §1
[8] = molecular target: RAC-alpha serine/threonine-protein kinase (Mus musculus) (UniProt P31750); test: Increase in AKT phosphorylation at Ser-473 residue in mouse AML-12 cells at 10 uM after 24 hrs by Western blot analysis; format: cell-based
Chain of RAC-alpha serine/threonine-protein kinase (Mus musculus) (P31750 whole entry): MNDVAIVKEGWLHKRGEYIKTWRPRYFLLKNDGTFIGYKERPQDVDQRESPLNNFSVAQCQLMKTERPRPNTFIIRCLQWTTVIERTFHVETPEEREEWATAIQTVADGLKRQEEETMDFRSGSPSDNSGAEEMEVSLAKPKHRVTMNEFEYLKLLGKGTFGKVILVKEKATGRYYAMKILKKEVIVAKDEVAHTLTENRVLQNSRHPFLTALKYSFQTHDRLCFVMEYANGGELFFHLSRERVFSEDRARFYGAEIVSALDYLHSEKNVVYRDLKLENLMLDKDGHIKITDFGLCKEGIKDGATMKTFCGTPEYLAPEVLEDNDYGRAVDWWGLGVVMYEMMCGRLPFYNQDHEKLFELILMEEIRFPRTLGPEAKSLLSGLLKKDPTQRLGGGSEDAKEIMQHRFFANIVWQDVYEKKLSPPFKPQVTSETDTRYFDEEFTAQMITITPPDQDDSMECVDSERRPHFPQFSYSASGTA
Method in brief: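 AML12 hepatocytes challenged with palmitate, then exposed to 10 μM compound or vehicle (5 mM DCA as reference) for 24 h; p-Akt read by Western blot of cell lysates.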

[9] = molecular target: Cellular tumor antigen p53 (Homo sapiens) (UniProt P04637); test: Induction of p53 phosphorylation at Ser-15 residue in human HCT116 cells after 24 hrs by Western blot analysis; format: cell-based
Chain of Cellular tumor antigen p53 (Homo sapiens) (P04637 whole entry, looked up): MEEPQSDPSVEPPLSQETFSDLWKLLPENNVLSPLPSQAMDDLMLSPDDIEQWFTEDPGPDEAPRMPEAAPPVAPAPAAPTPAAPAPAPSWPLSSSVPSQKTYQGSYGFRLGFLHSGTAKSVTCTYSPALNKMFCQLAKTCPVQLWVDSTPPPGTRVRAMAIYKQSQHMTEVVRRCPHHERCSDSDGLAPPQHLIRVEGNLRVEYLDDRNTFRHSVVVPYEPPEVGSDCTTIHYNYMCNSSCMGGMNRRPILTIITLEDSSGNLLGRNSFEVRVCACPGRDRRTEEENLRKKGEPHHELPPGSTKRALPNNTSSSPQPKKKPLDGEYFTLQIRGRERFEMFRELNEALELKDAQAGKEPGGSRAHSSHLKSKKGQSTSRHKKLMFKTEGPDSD
Method in brief: (§2)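 HCT116 and RKO cells given a range of compound doses for 24 h; lysates probed by Western blot for apoptosis-related proteins (p53, BAX, BCLxL).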

[10] = tested on: HCT-116; test: Induction of apoptosis in human HCT116 cells assessed as increase in Bax expression at 10 to 50 uM after 24 hrs by Western blot analysis; format: functional, cell-based; method in brief: as §2
[11] = tested on: HCT-116; test: Induction of apoptosis in human HCT116 cells assessed as decrease in Bcl-XL expression at 10 to 50 uM after 24 hrs by Western blot analysis; format: functional, cell-based; method in brief: as §2
[12] = tested on: RKO; test: Induction of apoptosis in human RKO cells assessed as increase in cleaved-PARP expression at 10 to 50 uM after 24 hrs by Western blot analysis; format: functional, cell-based; method in brief: as §2
[13] = tested on: RKO; test: Induction of apoptosis in human RKO cells assessed as increase in cleaved caspase-3 expression at 10 to 50 uM after 24 hrs by Western blot analysis; format: functional, cell-based; method in brief: as §2
[14] = tested on: HCT-116; test: Antiproliferative activity against human HCT116 cells up to 50 uM up to 72 hrs by CCK8 assay; format: functional, cell-based
Method in brief: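 HCT116 and RKO cells were treated with compound alone or with oxaliplatin and grown for 0–72 h. Viability was read by CCK-8 colorimetry at 450 nm.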

[15] = tested on: HCT-116; test: Inhibition of colony formation in human HCT116 cells at 10 to 50 […] after 7 days by crystal violet staining based assay; format: functional, cell-based
Method in brief: (§3)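 HCT116 and RKO cells seeded in 6-well plates and treated with compound for 7 days. Cells then fixed and stained with crystal violet to score colony formation.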

[16] = tested on: RKO; test: Inhibition of colony formation in human RKO cells at 10 to 50 […] after 7 days by crystal violet staining based assay; format: functional, cell-based; method in brief: as §3
[17] = tested on: HCT-116; test: Induction of apoptosis in human HCT116 cells assessed as late apoptotic cells at 25 uM after 24 hrs by Annexin V/propidium iodide staining based flow cytometry (reference value: 8.36%); format: functional
[18] = tested on: HCT-116; test: Induction of apoptosis in human HCT116 cells assessed as early apoptotic cells at 25 uM after 24 hrs in presence of oxaliplatin by Annexin V/propidium iodide staining based flow cytometry (reference value: 7.31%); format: functional
[19] = tested on: HCT-116; test: Cell cycle arrest in human HCT116 cells assessed as accumulation at S phase at 10 uM after 24 hrs propidium iodide staining based flow cytometry (reference value: 18%); format: functional
Method in brief: (§4)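 HCT116 and RKO cells were treated with compound alone or with oxaliplatin for 24 h before harvest. Cells were stained with propidium iodide, and DNA content was analysed by flow cytometry. Cell-cycle phase populations, including sub-G1, are given as percentages.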

[20] = tested on: HCT-116; test: Cell cycle arrest in human HCT116 cells assessed as accumulation at sub-G1 phase at 25 uM after 24 hrs propidium iodide staining based flow cytometry (reference value: 17.8%); format: functional; method in brief: as §4
[21] = tested on: HCT-116; test: Cell cycle arrest in human HCT116 cells assessed as accumulation at S phase at 50 uM after 24 hrs propidium iodide staining based flow cytometry (reference value: 18%); format: functional; method in brief: as §4
[22] = tested on: HCT-116; test: Cell cycle arrest in human HCT116 cells assessed as accumulation at G2/M phase at 50 uM after 24 hrs propidium iodide staining based flow cytometry (reference value: 22.2%); format: functional; method in brief: as §4
[23] = tested on: HCT-116; test: Cell cycle arrest in human HCT116 cells assessed as accumulation at G2/M phase at 25 uM after 24 hrs in presence of oxaliplatin propidium iodide staining based flow cytometry (reference value: 28.2%); format: functional; method in brief: as §4
[24] = tested on: RKO; test: Induction of apoptosis in human RKO cells assessed as late apoptotic cells at 10 uM after 24 hrs by Annexin V/propidium iodide staining based flow cytometry (reference value: 7.42%); format: functional
[25] = tested on: RKO; test: Induction of apoptosis in human RKO cells assessed as necrotic cells at 10 uM after 24 hrs by Annexin V/propidium iodide staining based flow cytometry (reference value: 0.56%); format: functional
[26] = tested on: RKO; test: Cell cycle arrest in human RKO cells assessed as accumulation at S phase at 25 uM after 24 hrs propidium iodide staining based flow cytometry (reference value: 19.2%); format: functional
[27] = tested on: RKO; test: Cell cycle arrest in human RKO cells assessed as accumulation at G2/M phase at 25 uM after 24 hrs propidium iodide staining based flow cytometry (reference value: 23.3%); format: functional; method in brief: as §4
[28] = tested on: RKO; test: Cell cycle arrest in human RKO cells assessed as accumulation at S phase at 50 uM after 24 hrs propidium iodide staining based flow cytometry (reference value: 19.2%); format: functional

Cl.O=C1c2ccccc2C(=O)c2c1cccc2-c1cnn(C2CCNCC2)c1
fold change (FC) [1]: 0.18 | IC50 [2]: > 50 µM | IC50 [3]: > 50 µM | IC50 [4]: 36.5 µM | AUC(0-t) [5]: 7020 ng·h/mL | half-life [6]: 21.6 h | AUC(0-t) [7]: 8920 ng·h/mL | Activity [8]: Active | Activity [9]: Dose-dependent effect | Activity [10]: Active | Activity [11]: Active | Activity [12]: Active | Activity [13]: Active | Activity [14]: Active | inhibition [15]: Active | inhibition [16]: Active | Activity [17]: 23.9% | Activity [18]: 7.7% | Activity [19]: 29.1% | Activity [20]: 32.5% | Activity [21]: 5.3% | Activity [22]: 5.3% | Activity [23]: 33.5% | Activity [24]: 11.2% | Activity [25]: 0.89% | Activity [26]: 6% | Activity [27]: 21.6% | Activity [28]: 2.7%
